# Reference: ChEMBL document CHEMBL1212830, “The structure-activity relationship of the 3-oxy site in the anticonvulsant (R)-N-benzyl 2-acetamido-3-methoxypropionamide” (J Med Chem, 2010)
# Legend:
# Mus musculus [1] = assay: Anticonvulsant activity in ip dosed albino Carworth Farms number 1 mouse assessed as protection against maximal electroshock-induced seizure; type: functional; settings: albino Carworth Farms number 1, ip
# Outline: (§1)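 Maximal electroshock (MES) seizure test within the NINDS Anticonvulsant Screening Program. Protection is scored as block of induced hind limb extension. Mice are dosed ip and rats po.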
# Mus musculus [2] = assay: Anticonvulsant activity in ip dosed 6 Hz psychomotor seizure model of albino Carworth Farms number 1 mouse assessed as protection against seizure; type: functional; settings: albino Carworth Farms number 1, ip
# Outline: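 Psychomotor 6 Hz seizure test at 32 mA in mice, compound given intraperitoneally, run within the NINDS Anticonvulsant Screening Program. Median effective dose (ED50) in mg/kg from quantitative screening.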
# Rattus norvegicus [3] = assay: Anticonvulsant activity in po dosed albino Sprague-Dawley rat assessed as protection against maximal electroshock-induced seizure; type: functional; settings: albino Spague-Dawley; outline: as §1
# [4] = Neurotoxicity in po dosed albino Sprague-Dawley rat by rotarod test; type: toxicity, organism-based, albino Spague-Dawley; settings: in vivo
# Outline: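 Rotorod test for behavioural neurotoxicity (mice ip, rats po). Median dose causing neurological impairment in 50% of animals (TD50, mg/kg) is determined only for compounds active in the MES test. The highest rat dose tested was 500 mg/kg.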
# Rattus norvegicus [5] = assay: Protective index, ratio of neurotoxicity TD50 to anticonvulsant ED50 for po dosed albino Spague-Dawley rat; type: functional
# Outline: (§2)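 Protective index is calculated as rotorod TD50 divided by MES ED50, both in mg/kg and from the same species and route (mice ip, rats po).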
# Rattus norvegicus [6] = assay: Anticonvulsant activity in ip dosed albino Sprague-Dawley rat assessed as protection against maximal electroshock-induced seizure; type: functional; settings: albino Spague-Dawley
# Outline: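 Run under the NINDS Anticonvulsant Screening Program. Rats received compound intraperitoneally as a stated exception to the usual oral rat route. Protection meant blocking hind-limb extension in the maximal electroshock test. ED50 was derived from quantitative dose-response screening of compounds with significant activity.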
# [7] = Neurotoxicity in ip dosed albino Sprague-Dawley rat by rotarod test; type: toxicity, organism-based, albino Spague-Dawley; settings: in vivo
# [8] = Neurotoxicity in ip dosed albino Carworth Farms number 1 mouse by rotarod test; type: toxicity, organism-based; settings: in vivo
# Mus musculus [9] = assay: Protective index, ratio of neurotoxicity TD50 to anticonvulsant ED50 for ip dosed albino Carworth Farms number 1 mouse; type: functional; outline: as §2
# Rattus norvegicus [10] = assay: Neurotoxicity in albino Sprague-Dawley rat assessed as induction of ataxia at up to 3000 mg/kg, po by rotarod test; type: toxicity, organism-based, albino Spague-Dawley; parameters: dose 3000 mg/kg, route oral; settings: in vivo
# Outline: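 Rats were dosed orally. Median neurotoxic dose (TD50) was taken from behavioural neurological impairment, judged with the rotarod test. It was determined only for compounds with significant activity in the maximal electroshock test. Testing was done under the NINDS Anticonvulsant Screening Program procedures.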
Structure (SMILES),ED50 (Mus musculus [1]) [mg/kg],ED50 (Mus musculus [2]) [mg/kg],ED50 (Rattus norvegicus [3]) [mg/kg],TD50 [4] [mg/kg],Ratio TD50/ED50 (Rattus norvegicus [5]),ED50 (Rattus norvegicus [6]) [mg/kg],TD50 [7] [mg/kg],TD50 [8] [mg/kg],Ratio TD50/ED50 (Mus musculus [9]),Activity (Rattus norvegicus [10])
C#CCOC[C@@H](NC(C)=O)C(=O)NCc1ccccc1,16,29,7.9,> 500,>63,–,–,–,–,–
CC(=O)N[C@H](COCCN=[N+]=[N-])C(=O)NCc1ccccc1,100,44,> 40,–,>13,5.7,78,–,–,–
CC(=O)N[C@H](COCCN=C=S)C(=O)NCc1ccccc1,> 300,–,< 30,> 30,–,–,–,100,–,–
[2H]C([2H])([2H])OC[C@@H](NC(C)=O)C(=O)NCc1ccccc1,–,–,5.2,200,–,–,–,–,–,–
CC(=O)N[C@H](COC1CCCCC1)C(=O)NCc1ccccc1,100,–,30,> 30,–,–,–,300,–,–
CC#CCOC[C@@H](NC(C)=O)C(=O)NCc1ccccc1,30,–,6.4,> 500,–,–,–,30,–,–
CC(=O)N[C@H](COCC1CCCCC1)C(=O)NCc1ccccc1,100,–,–,–,–,–,–,300,–,–
CC(=O)N[C@H](COCc1ccccc1)C(=O)NCc1ccccc1,64,–,> 30,> 30,–,–,–,200,3.2,–
C=CCCOC[C@@H](NC(C)=O)C(=O)NCc1ccccc1,30,–,17,> 500,>29,–,–,100,–,–
CC(=O)N[C@H](COCCC1CC1)C(=O)NCc1ccccc1,46,–,> 30,> 30,–,–,–,85,1.9,–
C#CCCOC[C@@H](NC(C)=O)C(=O)NCc1ccccc1,30,–,11,250,>23,–,–,30,–,–
CC(=O)N[C@H](COCCc1ccccc1)C(=O)NCc1ccccc1,100,–,> 30,> 30,–,–,–,100,–,–
CC(=O)N[C@H](COCCC1(C)N=N1)C(=O)NCc1ccccc1,30,–,44,> 500,>11,–,–,100,–,–
CC(=O)N[C@H](COCCC=O)C(=O)NCc1ccccc1,> 300,–,> 100,–,–,–,–,> 300,–,–
CC(=O)NCCOC[C@@H](NC(C)=O)C(=O)NCc1ccccc1,> 300,–,> 30,> 30,–,–,–,> 300,–,–
COCc1cn(CCOC[C@@H](NC(C)=O)C(=O)NCc2ccccc2)nn1,> 300,> 100,–,–,–,–,–,> 300,–,–
COCCOC[C@@H](NC(C)=O)C(=O)NCc1ccccc1,30,–,–,–,–,–,–,300,–,–
CC(=O)N[C@H](COC(C)C)C(=O)NCc1ccccc1,23,23,8.6,> 500,>58,–,–,–,3.3,–
CCOC[C@@H](NC(C)=O)C(=O)NCc1ccccc1,7.9,–,5.6,> 500,>89,–,–,–,5.6,–
COCCOCCOC[C@@H](NC(C)=O)C(=O)NCc1ccccc1,> 300,> 100,> 30,> 50,–,–,–,> 300,–,–
CC(=O)N[C@H](COC(C)(C)C)C(=O)NCc1ccccc1,30,–,–,–,–,–,–,300,–,–
CC(=O)N[C@H](COc1ccccc1)C(=O)NCc1ccccc1,100,–,–,–,–,–,–,> 600,–,–
CC(=O)N[C@H](COCCC1CO1)C(=O)NCc1ccccc1 (mixture of isomers),> 300,–,–,–,–,–,–,> 300,–,–
C=CCOCC(NC(C)=O)C(=O)NCc1ccccc1 (racemic),30,–,–,–,–,–,–,30,–,–
COC[C@@H](NC(C)=O)C(=O)NCc1ccccc1 [LACOSAMIDE],–,–,–,> 500,–,–,–,–,–,–
CCC1(c2ccccc2)C(=O)NC(=O)NC1=O [PHENOBARBITAL],22,–,9.1,–,–,–,–,–,–,–
O=C1NC(=O)C(c2ccccc2)(c2ccccc2)N1 [PHENYTOIN],–,–,30,–,–,–,–,–,–,Non-toxic
CCCC(CCC)C(=O)O [VALPROIC ACID],270,–,–,–,–,–,–,–,–,–
